High-throughput results (PubChem BioAssay)
The list is not random: actives were taken first. Their share in the collection is about 3.5%.
PGC1a acetyl inh = lowers PGC1a acetylation signal in U2OS cells | 350,000 compounds, 0.17% hits | inhibition, % at 15.6 µM | AlphaScreen anti-acetyl-lysine; with virally co-expressed GCN5 acetyltransferase | AID 651687;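 active = every replicate shows inhibition of at least 40%; inconclusive = mean inhibition at least 40% but some replicate below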;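 note: 0% = neutral control wells and 100% = positive control wells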
ERAP1 HTS inh = inhibitors of human ERAP1 aminopeptidase; recombinant ERAP1, Leu-AMC fluorescence, 60 min; AID 652197; Q9NZ08; 340,000 compounds, 0.15% hits; inhibition, % at 10.7 µM;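 active = mean replicate inhibition of at least 30%, or all replicates individually reaching that 30% level; inactive = mean below 30% and not every replicate reaching it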;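 note: 0% = neutral control wells and 100% = L-leucinethiol positive control wells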
Target sequence (Q9NZ08 whole entry, looked up): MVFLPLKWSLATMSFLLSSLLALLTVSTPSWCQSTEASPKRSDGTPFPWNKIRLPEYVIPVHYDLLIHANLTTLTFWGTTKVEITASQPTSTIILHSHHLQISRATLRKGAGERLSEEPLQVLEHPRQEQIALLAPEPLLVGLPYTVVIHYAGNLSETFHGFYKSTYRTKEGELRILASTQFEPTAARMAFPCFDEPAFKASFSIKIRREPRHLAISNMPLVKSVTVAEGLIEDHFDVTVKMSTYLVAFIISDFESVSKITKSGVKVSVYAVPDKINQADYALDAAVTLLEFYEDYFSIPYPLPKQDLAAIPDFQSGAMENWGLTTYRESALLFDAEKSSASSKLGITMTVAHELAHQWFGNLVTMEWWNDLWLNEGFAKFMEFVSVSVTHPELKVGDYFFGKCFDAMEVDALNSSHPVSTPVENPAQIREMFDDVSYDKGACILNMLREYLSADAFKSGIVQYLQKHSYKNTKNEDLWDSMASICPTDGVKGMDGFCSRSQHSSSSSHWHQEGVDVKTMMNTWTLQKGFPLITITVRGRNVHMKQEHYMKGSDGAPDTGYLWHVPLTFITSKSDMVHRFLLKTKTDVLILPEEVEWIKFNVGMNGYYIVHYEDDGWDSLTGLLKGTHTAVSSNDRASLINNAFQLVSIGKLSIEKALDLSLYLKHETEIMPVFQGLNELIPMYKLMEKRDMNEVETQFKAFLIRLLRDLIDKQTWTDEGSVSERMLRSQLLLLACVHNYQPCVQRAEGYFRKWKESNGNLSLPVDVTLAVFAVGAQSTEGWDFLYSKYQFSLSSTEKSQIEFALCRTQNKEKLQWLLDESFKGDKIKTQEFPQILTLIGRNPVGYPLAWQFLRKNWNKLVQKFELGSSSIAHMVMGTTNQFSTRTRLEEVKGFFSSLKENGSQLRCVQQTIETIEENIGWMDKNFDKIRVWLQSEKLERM
Cneo AK release = Cryptococcus neoformans lysis via adenylate kinase release; C. neoformans lysis, adenylate kinase release luminescence, 4 h; normalised: neutral wells 0, clomiphene wells 100; lysis activity, % at 15 µM; 360,000 compounds, 0.2% hits; AID 651654;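 active = mean lysis activity across replicates of at least 80%, whatever share of replicates individually reach that level; inactive = mean lysis activity below 80%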
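Assay system: log-phase C. neoformans yeast / Quantity: yeast cell density of 5 × 10^6 cells/mL / Medium: fresh YPD growth medium / Compound: single dose / Timing: static 4 h at 37 °C with compound, 1 h detection / Measured by: adenylate kinase release luminescence / Read-out: lysis from increased AK signal / Benchmarks: Clomiphene as positive lysis control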
Ecoli rRNA inh = selective bacterial rRNA inhibition in E. coli | E. coli WT GFP vs humanized-ribosome RFP mutants, fluorescence, 24 h; stronger effect = lower value; DMSO median 0, no signal -100 | GFP signal change (wild-type ribosome), % (concentration not given with the values) | 350,000 compounds, 1.6% hits | AID 720706;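 active = significant combined selectivity score with lowered wild-type GFP, culture density cut under 30%, mutant RFP and density less affected; inactive = any of these conditions unmet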
Env fusion inh = blocks HIV Env-driven cell-cell fusion. HeLa-JRFL Env/CEM21 cell fusion, luciferase. 360,000 compounds, 1.1% hits. AID 651610. inhibition, % at 12.3 µM;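 active = mean replicate inhibition score of at least 50 and every replicate individually at or above 50; inconclusive = only one of the two criteria met; inactive = mean below 50 and not all replicates reaching 50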;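 note: 0% = plate neutral controls and 100% = maraviroc near 300 nM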
FGF22 binding = binders of recombinant human FGF22 by thermal shift; 340,000 compounds, 1.5% hits; activity (Tm shift, normalised), % at 9.99 µM; SYPRO orange fluorescence; percent of sucrose octasulfate shift, DMSO zero; Q9HCT0;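 active = mean Tm shift, scaled 0 neutral to 100 positive control, at about 1.3% or above, every replicate too, limit read from the data; inconclusive = no clear call, values can overlap the other calls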
* marks the source's active call; other numbers are inactive results; ! = repeats disagree; [ ] = another dose, or the depositor's remark.

For CCN1CCN(Cc2ccc(C(=O)Nc3ccc(C)c(NCc4cnc(NC(=O)OC)cn4)c3)cc2C(F)(F)F)CC1 the results were PGC1a acetyl inh -33.3, ERAP1 HTS inh -3.1, Cneo AK release 8.6, Ecoli rRNA inh -16.8*!, Env fusion inh 24.6 and FGF22 binding -0.2.
For Cc1ccc(CNC(=O)c2cc3ccccc3oc2=O)cc1 the results were PGC1a acetyl inh -6.4, Ecoli rRNA inh 15.4, Env fusion inh -10.2 and FGF22 binding 0.0.
Screening O=c1oc2cc(O)ccc2cc1-c1nc2ccccc2o1 returned ERAP1 HTS inh inactive, Ecoli rRNA inh -2.8, Env fusion inh -12.3 and FGF22 binding 0.3.
Screening COc1ccccc1CNc1cncnc1 returned ERAP1 HTS inh -2.6, Cneo AK release 1.3, Ecoli rRNA inh -22.9*, Env fusion inh 12.1 and FGF22 binding -0.1.
CC(NCc1ccccc1O)c1ccccc1 (stereo not given) was read as PGC1a acetyl inh 15.6, ERAP1 HTS inh 5.2, Cneo AK release 2.3, Ecoli rRNA inh 7.3, Env fusion inh 1.5 and FGF22 binding 43.2*.
For COC(=O)c1sccc1NC(=O)CSCCc1ccncc1 the results were ERAP1 HTS inh 1.9, Ecoli rRNA inh 9.7, Env fusion inh 2.9 and FGF22 binding 43.4*.
CCOc1ccc(OCC(=O)NCCc2nc3ccccc3[nH]2)cc1 was read as PGC1a acetyl inh 4.6, Cneo AK release 1.2 and Env fusion inh -70.7.
`O=C(COC(=O)C12CC3CC(CC(O)(C3)C1)C2)NCCc1ccc(Cl)cc1` gave PGC1a acetyl inh 4.5, ERAP1 HTS inh -4.6, Ecoli rRNA inh -20.0*, Env fusion inh 12.7 and FGF22 binding 0.3.
Screening COc1ccccc1N1CCN(CCOc2c(OC)cccc2OC)CC1 returned Env fusion inh 62.7*.
Screening Cc1nn(C)cc1NC(=O)C[C@H]1CC[C@@H]2[C@H](COc3ccc(NC(=O)C(C)C)cc3C(=O)N2C)O1 returned PGC1a acetyl inh -3.9, Cneo AK release 0.2, Ecoli rRNA inh 1.1, Env fusion inh 26.8[16.7 µM] and FGF22 binding -0.1.
CC1(C)CN(c2ccccc2)C(=O)[C@H]1CC(=O)Nc1ccccc1 was read as PGC1a acetyl inh -25.7, ERAP1 HTS inh 2.8, Ecoli rRNA inh -11.7, Env fusion inh -0.7 and FGF22 binding 0.3.
O=C1OC(OC2CCCCC2)(c2ccccc2)c2ccccc21 (stereo not given) was read as PGC1a acetyl inh -16.8, ERAP1 HTS inh 0.6, Cneo AK release 2.0, Ecoli rRNA inh -21.9* and FGF22 binding 0.0.
Screening COC(=O)c1ccc(C2/C(=C(/O)c3ccc4c(c3)CC(C)O4)C(=O)C(=O)N2CCN2CCOCC2)cc1 (stereo not given) returned PGC1a acetyl inh -4.3, ERAP1 HTS inh 0.9, Cneo AK release 18.4, Ecoli rRNA inh -5.5, Env fusion inh -8.0 and FGF22 binding -0.1.
`CCCCN1CC(=O)N2[C@H]3c4ccccc4OC[C@@H]3[C@H](c3ccccc3)[C@]2(C)C1=O` gave Cneo AK release 0.6, Ecoli rRNA inh -17.3, Env fusion inh 82.9* and FGF22 binding 0.0.
Cc1nc(N/N=C/c2ccc(O)cc2O)cc(N2CCOCC2)n1 was read as PGC1a acetyl inh 12.1, ERAP1 HTS inh -1.1, Cneo AK release -2.7, Ecoli rRNA inh -37.3*, Env fusion inh -3.3 and FGF22 binding 0.4.
For CCC(=O)NC[C@@H]1[C@@H](c2ccc(-c3ccc(OC)cc3)cc2)[C@@H](CO)N1C(C)=O the results were PGC1a acetyl inh 6.3, ERAP1 HTS inh -1.1 and Ecoli rRNA inh -0.4.
For CC1CCc2cc(F)cc3c(=O)c(C(=O)O)cn1c23 (stereo not given) the results were ERAP1 HTS inh 38.5*, Cneo AK release -1.0, Env fusion inh 2.1 and FGF22 binding -0.1.
N#Cc1c2ccc(O)cc2n2ccccc12 was read as ERAP1 HTS inh -0.6, Ecoli rRNA inh -28.4 and Env fusion inh 50.3.
`O=C(COn1nnc2ccc(S(=O)(=O)N3CCOCC3)cc21)Nc1c(F)c(F)c(F)c(F)c1F` gave ERAP1 HTS inh 1.1, Cneo AK release 22.7, Ecoli rRNA inh -20.1*, Env fusion inh 1.8 and FGF22 binding 42.3.
`COc1ccc(NC(=O)N(C)C[C@@H]2OCCCC[C@@H](C)Oc3ccc(NC(=O)CCC(F)(F)F)cc3C(=O)N([C@H](C)CO)C[C@H]2C)cc1` gave PGC1a acetyl inh -5.3, ERAP1 HTS inh 1.9, Cneo AK release 0.3, Ecoli rRNA inh 0.9, Env fusion inh -21.5[16.7 µM] and FGF22 binding -0.2.
For O=c1cc(O)c2sc(Nc3ccc(F)c(Cl)c3)nc2[nH]1 the results were PGC1a acetyl inh -1.7, ERAP1 HTS inh 3.0, Ecoli rRNA inh 5.0, Env fusion inh 68.1* and FGF22 binding 0.7.
`O=C(C[C@@H]1C[C@@H]2c3cc(NC(=O)C4CCOCC4)ccc3O[C@@H]2[C@H](CO)O1)NCCc1ccccc1` gave PGC1a acetyl inh -5.1, ERAP1 HTS inh 0.9, Cneo AK release 5.2, Ecoli rRNA inh 2.4, Env fusion inh 62.9*[16.7 µM] and FGF22 binding -0.5.
`CCOc1cc(CNCCCN2CCOCC2)ccc1OCC(=O)NC(C)(C)C` gave PGC1a acetyl inh 23.6, ERAP1 HTS inh 1.8, Cneo AK release 3.2, Ecoli rRNA inh 18.9, Env fusion inh -13.5 and FGF22 binding 42.4.
`COc1cccc(CN2CCNC(=O)C2CC(=O)NCCCn2ccnc2)c1` (stereo not given) gave PGC1a acetyl inh -4.4, ERAP1 HTS inh -3.3, Cneo AK release -0.8, Ecoli rRNA inh 7.3, Env fusion inh 2.3 and FGF22 binding 0.2.
For COC(=O)c1ccc(CSc2n[nH]c(=S)s2)o1 the results were PGC1a acetyl inh -6.5 and Cneo AK release 0.3.
For CC(C)OC(=O)CC12CN3CN(C1)CC(CC(=O)OC(C)C)(C3)C2=O the results were PGC1a acetyl inh 5.8, ERAP1 HTS inh 1.6, Cneo AK release 1.2 and Ecoli rRNA inh 4.8.
